Experimental data published in ChEMBL document CHEMBL2346527, “Kinase scaffold repurposing for neglected disease drug discovery: discovery of an efficacious, lapatinib-derived lead compound for trypanosomiasis” (J Med Chem, 2013).

How the values were obtained:
HepG2 = assay: Cytotoxicity against human HepG2 cells after 48 hrs by MTT assay; assay type: cell-based; details: HepG2, 48 h
Method in brief: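 HepG2 cytotoxicity was read by an MTT assay adapted to 384-well format. IC50 was fitted by nonlinear regression (sigmoidal dose-response, variable slope).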

[1] = test system: Trypanosoma brucei brucei; assay: Antitrypanosomal activity against bloodstream form Trypanosoma brucei brucei Lister 427 after 48 hrs by hemocytometer; assay type: functional, organism-based; details: Lister 427, 48 h
Method in brief: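 Bloodstream Lister 427 cells were seeded at 2 × 10^3 cells/ml in HMI-9 medium and given drug from 200X DMSO stocks, with DMSO as control. Three independent experiments, each dose in duplicate (n = 6).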

| SMILES | IC50 (HepG2) [nM] | EC50 [1] [nM] |
| --- | --- | --- |
| O=S(=O)(c1ccc(-c2ccc3ncnc(Nc4ccc(OCc5cccc(F)c5)c(Cl)c4)c3c2)cc1)N1CCSCC1 | > 15000 | 470 |
| O=S(=O)(c1ccc(-c2ccc3ncnc(Nc4ccc(OCc5cc(F)cc(F)c5F)c(Cl)c4)c3c2)cc1)N1CCOCC1 | > 3000 | 1120 |
| Fc1cccc(COc2ccc(Nc3ncnc4ccc(-c5ccc(N6CCOCC6)cc5)cc34)cc2Cl)c1 | 9600 | 1910 |
| Cc1nnc(-c2cccc(-c3ccc4ncnc(Nc5ccc(OCc6cccc(F)c6)c(Cl)c5)c4c3)c2)o1 | – | 4210 |
| CS(=O)(=O)CCNCc1ccc(-c2ccc3ncnc(Nc4ccc(OCc5ccccc5)c(Br)c4)c3c2)o1 | – | 560 |
| CS(=O)(=O)CCN(CC#N)Cc1ccc(-c2ccc3ncnc(Nc4ccc(OCc5cccc(F)c5)c(Cl)c4)c3c2)o1 [GW616030X] | – | 520 |
| CS(=O)(=O)CCN(Cc1ccccc1)Cc1ccc(-c2ccc3ncnc(Nc4ccc(OCc5cccc(F)c5)c(Cl)c4)c3c2)o1 | – | 1510 |
| O=C(c1ccc(-c2ccc3ncnc(Nc4ccc(OCc5cccc(F)c5)c(Cl)c4)c3c2)cc1)N1CCOCC1 | – | 1210 |
| Fc1cccc(COc2ccc(Nc3ncnc4ccc(-c5ccccc5Oc5ccccc5)cc34)cc2Cl)c1 | – | 5300 |
| CC1(C)OB(O)c2cc(NC(=O)c3ccc(F)cc3C(F)(F)F)ccc21 [ACOZIBOROLE] | – | 794 |
| O=c1[nH]cc(-c2ccc3ncnc(Nc4ccc(OCc5cccc(F)c5)c(Cl)c4)c3c2)c(=O)[nH]1 | – | 22600 |
| CC(C)(C)NS(=O)(=O)c1ccccc1-c1ccc2ncnc(Nc3ccc(OCc4cccc(F)c4)c(Cl)c3)c2c1 | – | 4660 |
| Fc1cccc(COc2ccc(Nc3ncnc4ccc(-c5cccc(CN6CCCCC6)c5)cc34)cc2Cl)c1 | – | 650 |
| Fc1cccc(COc2ccc(Nc3ncnc4ccc(-c5cccc6ncccc56)cc34)cc2Cl)c1 | – | 4530 |
| CCCS(=O)(=O)CCNCc1ccc(-c2ccc3ncnc(Nc4ccc(OCc5cccc(F)c5)c(Cl)c4)c3c2)o1 | – | 430 |
| CC(C)S(=O)(=O)CCNCc1ccc(-c2ccc3ncnc(Nc4ccc(OCc5cccc(F)c5)c(Cl)c4)c3c2)o1 | – | 480 |

| SMILES | IC50 (HepG2) [nM] | EC50 [1] [nM] |
| --- | --- | --- |
| O=C(NC1CC1)c1cccc(-c2ccc3ncnc(Nc4ccc(OCc5cccc(F)c5)c(Cl)c4)c3c2)c1 | – | 4500 |
| O=S(=O)(CCSCc1ccc(-c2ccc3ncnc(Nc4ccc(OCc5cccc(F)c5)c(Cl)c4)c3c2)o1)c1ccccc1 | – | 550 |
| Fc1cccc(COc2ccc(Nc3ncnc4ccc(-c5ccc(N6CCCCC6)cc5)cc34)cc2Cl)c1 | – | 380 |
| NCCCC(N)(C(=O)O)C(F)F (stereo not given) [EFLORNITHINE] | – | 16400 |
| Oc1ccc(-c2ccc3ncnc(Nc4ccc(OCc5cccc(F)c5)c(Cl)c4)c3c2)cc1 | – | 6450 |
| Cc1ccc(-c2ccc3ncnc(Nc4ccc(OCc5cccc(F)c5)c(Cl)c4)c3c2)c2ccccc12 | – | 2270 |
| O=C(c1cccc(-c2ccc3ncnc(Nc4ccc(OCc5cccc(F)c5)c(Cl)c4)c3c2)c1)N1CCOCC1 | – | 550 |
| CCNC(=O)c1ccc(-c2ccc3ncnc(Nc4ccc(OCc5cccc(F)c5)c(Cl)c4)c3c2)cc1F | – | 3850 |
| O=C(c1ccc(-c2ccc3ncnc(Nc4ccc(OCc5cccc(F)c5)c(Cl)c4)c3c2)cc1)N1CCCCC1 | – | 940 |
| Fc1cccc(COc2ccc(Nc3ncnc4ccc(-c5cc6ccccc6s5)cc34)cc2Cl)c1 | – | 5980 |
| O=S1(=O)CCN(Cc2ccc(-c3ccc4ncnc(Nc5ccc(OCc6ccccc6)c(Cl)c5)c4c3)o2)CC1 | – | 410 |
| Fc1cccc(COc2ccc(Nc3ncnc4ccc(-c5cccc(CN6CCOCC6)c5)cc34)cc2Cl)c1 | – | 360 |
| N=C(N)c1ccc(OCCCCCOc2ccc(C(=N)N)cc2)cc1 [PENTAMIDINE] | – | 3.5 |
| Fc1cccc(COc2ccc(Nc3ncnc4ccc(-c5ccc(CN6CCCCC6)cc5)cc34)cc2Cl)c1 | – | 1500 |
| O=S(=O)(c1cccc(-c2ccc3ncnc(Nc4ccc(OCc5cccc(F)c5)c(Cl)c4)c3c2)c1)N1CCOCC1 | > 15000 | – |
| Nc1nc(N)nc(Nc2ccc([As]3SCC(CO)S3)cc2)n1 (stereo not given) [MELARSOPROL] | – | 6.3 |
